Bioassay records deposited in PubChem BioAssay by The Scripps Research Institute Molecular Screening Center.
The list is not random: actives were taken first. Their share in the collection is about 3.2%.
TRPML3 agonist – human mucolipin-3 channel agonism; Q8TDD5; HEK293 TRPML3-YFP, Fluo-8 calcium fluorescence; 100% = the carbachol control signal; activation, % at 3 µM; 0.29% of 220,000 active;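 active means activation above its plate's cutoff, the mean activation of the plate's test wells plus 3 SD, cut at about 12% in these data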;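 further: 0% = DMSO only wells and 100% = carbachol wells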
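Test system: HEK293 cells stably carrying human TRPML3-YFP; Doses: single dose, 3 µM final nominal compound, 0.3% DMSO final; Schedule: dye loading 1 h 37 °C then 30 min ambient, 125 s read; Technique: Fluo-8 calcium fluorescence; Benchmarks: high control carbachol 87 µM, low control DMSO.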
GPR7 antagonist – antagonists of human GPR7 (neuropeptides B/W receptor 1); P48145; AID 1861; inhibition, % at 4.4 µM; GPR7-expressing cells, fluorescence antagonist assay; 1.1% of 290,000 active; in the data active means inhibition above about 16%, passing the limit was not always enough;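 further: cells stimulated with the agonist NPW; 0% = agonist with vehicle and 100% = vehicle without agonist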
Target sequence (P48145 whole entry, looked up): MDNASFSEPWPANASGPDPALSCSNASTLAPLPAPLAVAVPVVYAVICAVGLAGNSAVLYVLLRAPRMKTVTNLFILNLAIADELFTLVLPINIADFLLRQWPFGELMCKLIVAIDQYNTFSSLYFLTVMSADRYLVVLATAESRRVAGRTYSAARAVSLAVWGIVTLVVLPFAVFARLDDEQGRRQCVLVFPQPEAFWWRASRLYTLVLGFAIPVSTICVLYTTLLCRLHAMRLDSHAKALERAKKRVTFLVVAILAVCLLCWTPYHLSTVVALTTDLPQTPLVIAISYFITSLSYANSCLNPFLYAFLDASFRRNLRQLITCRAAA
OX1R antag-1 – antagonists of human orexin 1 receptor | O43613 | CHO/OX1R cells, Fluo-8 calcium fluorescence, orexin A | inhibition, % at 5 µM | 0.43% of 330,000 active | AID 434989;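 active means inhibition above its plate's threshold, mean inhibition of all tested compounds on the plate plus 3 SD, cut at about 37% in these data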;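 further: 0% = orexin A challenge wells and 100% = SB-334867-A antagonist wells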
CHO parental Ca – signal in parental CHO cells, OX1R antagonist counter-screen | parental CHO-K1, ATP-induced calcium, Fluo-8 fluorescence | inhibition, % at 5.6 µM | 0.63% of 330,000 active | AID 463079;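 active means inhibition above that plate's mean sample inhibition plus 3 SD, cut at about 26% in these data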;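 further: 0% = ATP-challenged DMSO wells and 100% = DMSO wells without ATP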
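Assay system: untransfected parental CHO cell line. Also added: ATP agonist challenge. Dosing: one dose, 5.6 µM nominal. Measured by: Fluo-8 fluorescence. Read-out: % inhibition. Benchmarks: ATP wells versus no-ATP DMSO wells. Repeats: no replicates.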
OX1R antag-2 – antagonists of human orexin 1 receptor (OX1R); 1.8% of 330,000 active; OX1R-expressing cells, FRET antagonist read-out; inhibition, % at 6.6 µM; O43613; in the data active means inhibition mostly above about 38%, no sharp cut-off; inactive means mostly below about 40%;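 further: 0% = agonist challenge alone and 100% = reference antagonist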
zfTRPN1 agonist – zebrafish TRPN1 (NompC) channel agonism. HEK293 zebrafish TRPN1-YFP, Fluo-8 calcium fluorescence; 100% = response to 87 µM carbachol. activation, % at 3 µM. 0.18% of 220,000 active. AID 1424;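 active means activation above its plate's cutoff, the mean activation of test wells on that plate plus 3 SD, cut at about 19% in these data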;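 further: 0% = DMSO alone and 100% = 87 µM carbachol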
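Material: zebrafish TRPN1-YFP in HEK293 cells; Doses: single test compound dose, 3 µM nominal, 0.3% DMSO; Timing: dye loading 1 h at 37 °C, then 30 min room temperature; Technique: intracellular calcium fluorescence with Fluo-8; Benchmarks: high carbachol 87 µM, low DMSO alone.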
* = called active by the depositor.

Cc1c(NC(=O)c2ccc(NC(=O)C3CC3)cc2)cccc1C(=O)O was read as GPR7 antagonist -16.2, OX1R antag-1 -1.5, CHO parental Ca -8.8 and OX1R antag-2 34.9.
Screening CCOc1ccc(C(=O)NNC(=O)CN2C(=O)NC3(CCCC3)C2=O)cc1 returned OX1R antag-1 -9.9, CHO parental Ca -10.2 and OX1R antag-2 -1.4.
`O=C(NCCc1ccccc1)c1nc(-c2cccs2)no1` gave TRPML3 agonist 0.4, GPR7 antagonist -9.3, OX1R antag-1 -19.2, CHO parental Ca -2.2, OX1R antag-2 14.7 and zfTRPN1 agonist 0.0.
`Cc1ccnc(NC(=O)c2cc3ccccc3o2)c1` gave OX1R antag-1 -28.6, CHO parental Ca -19.2 and OX1R antag-2 52.7*.
O=c1cc(-c2cccnc2)oc2c1ccc1ccccc12 was read as TRPML3 agonist 0.9, GPR7 antagonist -11.9, OX1R antag-1 -12.2, CHO parental Ca -2.7, OX1R antag-2 36.4* and zfTRPN1 agonist 2.0.
Screening C=CCN(c1ccccc1)S(=O)(=O)c1cccc(C(=O)NCC(c2cccs2)N2CCOCC2)c1 (centres undefined) returned OX1R antag-1 4.2, CHO parental Ca -34.0 and OX1R antag-2 39.4*.
`CCOc1ccccc1C1c2cc3c(cc2OC(C)(N2CCCC2)C1C)OCO3` (centres undefined) gave OX1R antag-1 -10.3, CHO parental Ca -18.2 and OX1R antag-2 14.2.
For O=S(=O)(CCc1nc2ccccc2o1)c1ccc2ccccc2c1 the results were TRPML3 agonist 0.2, GPR7 antagonist -2.3, OX1R antag-1 2.3, CHO parental Ca -11.7, OX1R antag-2 45.1* and zfTRPN1 agonist -1.0.
Screening Cc1cc2occ(CC(=O)N(C)CC(=O)Nc3ccccc3Br)c2cc1C returned OX1R antag-1 5.0, CHO parental Ca -16.2 and OX1R antag-2 68.2*.
`COc1ccc(C(=O)CN2C(=O)NC3(CCc4ccccc43)C2=O)cc1` (centres undefined) gave GPR7 antagonist -12.8, OX1R antag-1 -22.9, CHO parental Ca -19.4 and OX1R antag-2 8.9.
For COc1ccc2c(c1)NC(c1ccc(N(C)C)cc1)c1cccn1-2 (centres undefined) the results were TRPML3 agonist 0.4, GPR7 antagonist -14.1, OX1R antag-1 6.0, CHO parental Ca -10.0, OX1R antag-2 67.2* and zfTRPN1 agonist -0.7.
For CN(C)c1cccc2c1C(=O)c1ccccc1C2=O the results were TRPML3 agonist -1.0, GPR7 antagonist -6.1, OX1R antag-1 -13.4, CHO parental Ca -13.3, OX1R antag-2 45.9* and zfTRPN1 agonist -2.4.
`COc1ccc2c(c1)C=C(CN1CCC(CO)(CCc3ccccc3)CC1)CO2` gave TRPML3 agonist 0.9, GPR7 antagonist -6.0, OX1R antag-1 -27.0, CHO parental Ca -6.2, OX1R antag-2 8.1 and zfTRPN1 agonist -0.2.
`Brc1ccc(C2=CC(c3cccs3)n3ncnc3N2)cc1` (centres undefined) gave TRPML3 agonist 1.8, GPR7 antagonist -2.6, OX1R antag-1 32.9, CHO parental Ca 41.3*, OX1R antag-2 30.7 and zfTRPN1 agonist 2.4.
For CC(OC(=O)c1cc(S(=O)(=O)N(C)c2ccccc2)ccc1Cl)C(=O)Nc1ccc2c(c1)OCCO2 (centres undefined) the results were TRPML3 agonist 0.4, GPR7 antagonist -6.3, OX1R antag-1 -16.0, CHO parental Ca -4.7, OX1R antag-2 45.9* and zfTRPN1 agonist -2.0.
Screening O=C(O)c1cccc(-n2nnnc2SCc2ccccn2)c1 returned TRPML3 agonist 1.1, GPR7 antagonist 18.5*, OX1R antag-1 -0.8, CHO parental Ca -6.5, OX1R antag-2 24.6 and zfTRPN1 agonist 1.7.
Screening CCN(CC)S(=O)(=O)c1cc(C(=O)n2cccn2)c(Cl)cc1Cl returned TRPML3 agonist 0.1, GPR7 antagonist 18.9*, OX1R antag-1 1.4, CHO parental Ca -1.6, OX1R antag-2 11.6 and zfTRPN1 agonist 0.5.
For COc1ccc(NC(=O)c2cnc(SC)nc2)cc1 the results were GPR7 antagonist -2.4, OX1R antag-1 -5.5, CHO parental Ca -5.2 and OX1R antag-2 7.1.
